Reference: publication PMC2865857 (Journal of molecular biology, 2010)
pKd: −log10 of the molar value. Where no end group is shown, it is not given here. [ ]: non-standard residue; d: D form. Lys(Me2) = CN(C)CCCC[C@H](N)C(=O)O

Columns and labels:
[1] = target: T1, human 53BP1 tandem Tudor domain (Homo sapiens, UniProt Q12888); experiment: Binding of peptides to the 53BP1 tandem Tudor domain by tryptophan fluorescence; settings: for decrease in binding affinity relative to p53K382me2: ratio of Kd values, 25°C (Fig. 2a, b; Fig. 3e)
Method in brief: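 Synthetic Fmoc-made peptides were HPLC-purified. Intrinsic tryptophan fluorescence was measured at 25°C on 0.5 μM protein with increasing peptide, exciting at 295 nm and recording emission at 305–405 nm over three scans. Kd came from a nonlinear quadratic binding fit, averaged over three experiments ± SD.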

[2] = target: T1, human 53BP1 tandem Tudor domain; experiment: other fluorescence titration

Molecule | decrease in binding affinity relative to p53K382me2 ([1]; tryptophan fluorescence) | further results
CSCC[C@H](NC(=O)[C@H](CC(C)C)NC(=O)[C@H](CCCCN(C)C)NC(=O)[C@H](CCCCN)NC(=O)[C@H](Cc1c[nH]cn1)NC(=O)[C@H](CCCNC(=N)N)NC(=O)[C@H](CO)NC(=O)[C@@H](N)[C@@H](C)O)C(=O)N[C@@H](Cc1ccccc1)C(=O)N[C@@H](CCCCN)C(=O)O [p53K382me2] |  | pKd [1]: 6.05
p53K370me2: p53 peptide (366–375) dimethylated at Lys370 (SSHL[Lys(Me2)]SKKGQ) | 22 fold | 
H4K20me2 peptide (15–23) (from UniProt P62805 16-24) |  | pKd [2]: 5.89
p53K382me2L383A: p53K382me2 peptide (377–386) with Leu383 replaced (TSRHK[Lys(Me2)]AMFK) |  | effect of residue replacement on the Kd relative to p53K382me2 (in words) ([1]; tryptophan fluorescence, 25°C (Fig. 2a)): virtually no effect
p53K372me2: p53 peptide (367–377) dimethylated at Lys372 (SHLKS[Lys(Me2)]KGQST) | 22 fold | 
unmodified p53 peptide: unmodified p53 peptide, residues 377–386 (TSRHKKLMFK; UniProt P04637 377-386, looked up, fragment) |  | association of 53BP1 tandem Tudor domain with peptide (in words) ([1]; Fig. 2a, measured by tryptophan fluorescence or Isothermal Titration Calorimetry): does not associate
p53H380AK382me2: p53K382me2 peptide (377–386) with His380 substituted with Ala (TSRAK[Lys(Me2)]LMFK) | 16 fold | 
p53K381AK382me2: p53K382me2 peptide (377–386) with Lys381 substituted with Ala (TSRHA[Lys(Me2)]LMFK) | 11 fold | 
